In PMC5741288 (Pain Reports, 2016):
Values after ≈ are worked out from the molar mass of the structure shown. “Also recorded” adds a separate entry of the source.

What was measured:
[1] = tested on: naïve and UVB-sensitized skin; test: Sensory testing part 2 on naïve and UVB-sensitized skin; assay type: in vivo, healthy men
Outline: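 In the part 2 crossover (oral 10 or 50 mg, or placebo), minimal erythema dose was first found with graded UVB on the lower back. Three times that dose was then given to the volar forearm. Warm detection, heat pain detection, heat pain tolerance, mechanical pain threshold and allodynia were tested on UVB-treated and naïve skin. Times were predose, 4, 8, 24, 72, 120 and 144 h, and follow-up, to a 52 °C maximum.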

capsaicin-induced flare [2] = test: Capsaicin-induced flare area and intensity in humans; assay type: in vivo, healthy men
Outline: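 Part 2 was a double-blind, 3-way crossover of single oral test compound (10 or 50 mg) or placebo tablets after an overnight fast. Capsaicin cream (0.075% w/w) stayed on the forearm for 30 min. Laser Doppler scans were taken before and after, at predose, 4 h and 144 h postdose. Flare area counted pixels with flux above the 95th percentile (mean + 2 SD) of baseline. Intensity was taken as relative flux.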

[3] = Urinary excretion and renal clearance; assay type: in vivo, healthy men
Outline: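 Samples were assayed by LC-MS/MS over 5–1000 ng/mL (LLOQ 5 ng/mL). Excreted amount = urine volume × concentration, % of dose = Ae/dose × 100, and renal clearance = Ae/AUC.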

human TRPV1 receptors = settings: cited from earlier work
[4] = tested on: complete Freund's adjuvant–evoked thermal hyperalgesia; settings: rat; cited from earlier work
[5] = Oral body temperature and Emax model vs plasma concentration; assay type: in vivo, healthy men; settings: for Mean maximum body temperature: part 2
Outline: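 Oral temperature was recorded as a safety measure in healthy men after single oral tablet doses (part 1: 1–225 mg; part 2: 10, 50 mg, placebo). The maximum value was summarised per dose. An Emax model with baseline effect E0, Emax and EC50 related body temperature to plasma concentration of the test compound.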

QTcF interval = assay type: in vivo, healthy men
capsaicin-induced flare [6] = test: Block of topical capsaicin-induced flare in rats; assay type: in vivo, Sprague Dawley rats
[7] = cited from earlier work
heat-evoked pain = assay type: in vivo, healthy men
Outline: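 In part 1 (single oral tablets, 1–225 mg, or placebo), heat pain detection and tolerance were measured with a 9 × 9 mm Peltier thermode on the volar forearm, to a 52 °C cutoff. Cold and von Frey mechanical pain thresholds were added in part 1b, with ratings on a 0–11 scale. Testing ran predose, 4 and 8 h, days 2, 4 and 6, and follow-up.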

[8] = Plasma pharmacokinetics after single oral dose; assay type: in vivo, healthy men; settings: for Tmax / half-life: male, human, plasma; for Tmax: Median tmax
Outline: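 After a fast of at least 10 h, single oral tablets were given semirecumbent with 240 mL water (part 1: 1–225 mg; part 2: 10, 50 mg). Plasma was assayed by validated LC-MS/MS over 1–1000 ng/mL (LLOQ 1 ng/mL). Noncompartmental analysis used actual times. Cmax and tmax were taken by inspection, t1/2 = 0.693/λz, CL/F = dose/AUC∞, and Vz/F = D/(λz × AUC∞).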

[9] = part 1, vs plasma concentration

Renal clearance ([3]; in vivo): negligible
Concentrations in urine ([3]; lower limit of quantification 5 ng/mL): below the quantification limit
EC50 ([5]; Homo sapiens, po, read-out: EC50, body temperature Emax model): 0.0327 µg/mL (≈ 0.0774 µM)
Participants with body temperature ≥39°C ([5]; part 1, 120-mg, approximately 11-hour postdose): 1 participant
E0, body temperature Emax model [5, 9]: 36.6 °C
Emax, body temperature Emax model [5, 9]: 37.6 °C
Mean maximum body temperature ([5]; 10 mg): 37.9 °C
Mean maximum body temperature ([5]; 50 mg): 38.0 °C
Estimated plasma exposure associated with ED50 (capsaicin-induced flare [6]; rat, data not shown): 0.0676 ± 0.0449 µg/mL
Tmax ([8]; oral, 50 mg, part 2, 10 and 50 mg, tablet, fasted): ~3 h
half-life ([8]; oral, Mean elimination half-life, part 1, doses of 1 to 225 mg): 29.9 to 85.9 h
Tmax ([8]; oral, across the dose range administered (discussion)): 2 to 4.5 h
Tmax ([8]; oral, part 1, doses of 1 to 225 mg, tablet, fasted): 2.02 to 4.44 h
half-life ([8]; po, Terminal phase half-life, single oral doses): 30 to 86 h
Structure (SMILES): CC(C)(O)c1ccccc1-c1ccc2[nH]c(/C=C/c3ccc(C(F)(F)F)cc3)nc2c1 [JNJ-39439335, trans-2-(2-{2-[2-(4-Trifluoromethyl-phenyl)-vinyl]-1H-benzimidazol-5-yl}-phenyl)-propan-2-ol]
HPD threshold, HPT, and warm detection threshold ([1]; naïve and UVB-sensitized skin, 10 and 50 mg): dose-dependent increase
Mechanical pain detection threshold ([1]; naïve skin or UVB-sensitized skin): no clear treatment or dose-related effects
Plasma concentration at which most participants detected warmth before 52°C ([1]; warm detection threshold): < 200 ng/mL
Plasma concentration giving maximum effect on flare area and flare intensity (capsaicin-induced flare [2]; 4-hour postdose): ≥ 90 ng/mL
Plasma concentration giving maximum effect on flare area and flare intensity (capsaicin-induced flare [2]; 144-hour postdose): > 5 ng/mL
Capsaicin-induced flare intensity and flare area (capsaicin-induced flare [2]; part 2, 10 and 50 mg, 4- and 144-hour postdose): dose-related reduction
Capsaicin-induced flare area and flare intensity (capsaicin-induced flare [2]; part 2, 50-mg dose, 144 hours postdose): complete blocking; also recorded: completely blocked
IC50 (human TRPV1 receptors): 4.7 nM
Complete Freund's adjuvant–evoked thermal hyperalgesia [4]: significantly attenuated
Participants with increase in QTcF of >30 milliseconds or QTcF >450 milliseconds (QTcF interval; either part of the study): No participant
Participants with QTcF interval shortening of >30 milliseconds vs baseline (QTcF interval; part 1, 10 mg dose group): 2 n
Participants with QTcF interval shortening of >30 milliseconds vs baseline (QTcF interval; part 1, 15 mg dose group): 3 n
Participants with QTcF interval shortening of >30 milliseconds vs baseline (QTcF interval; part 1, 120 mg dose group): 2 n
Participants with QTcF interval shortening of >30 milliseconds vs baseline (QTcF interval; part 1, 225 mg dose group): 2 n
Participants with QTcF interval shortening of >30 milliseconds vs baseline (QTcF interval; part 1, all JNJ-39439335 doses): 9 participants
Participants with QTcF interval shortening of >30 milliseconds vs baseline (QTcF interval; part 2, 50 mg): 4 participants
Capsaicin-induced flare (capsaicin-induced flare [6]; pretreatment 0.3–30 mg/kg, p.o.): blocked the capsaicin-induced flare in a dose-dependent fashion
Flare response induced by 1000 μg topical capsaicin (capsaicin-induced flare [6]; rat, single oral dose of 10 mg/kg): completely blocked
Safety margins in 4-week toxicology studies ([7]; rat and dog): acceptable safety margins
AUC24h at the no-observed-adverse-effect level dose ([7]; rat, most sensitive animal species): 10,700 ng·h·mL^−1
Heat pain detection threshold, heat pain tolerance, and heat pain latency (heat-evoked pain; effect of treatment): clear, consistent dose-related increases
Mechanical pain detection threshold (heat-evoked pain; healthy human participants (discussion)): no effect
Dose levels at which mean HPT increased from predose to postdose (heat-evoked pain; part 1): ≥ 2 mg
Doses at which most participants reached the HPD cutoff temperature (52°C) (heat-evoked pain; part 1): ≥ 30 mg
Cold pain detection threshold (heat-evoked pain; part 1b, 15- to 225-mg dose range): No clear separation from placebo and no clear dose-related effect
Mean heat pain latency (heat-evoked pain; part 1b, all dose levels tested (15 to 225 mg), predose to postdose): Increases in mean heat pain latency values
Dose proportionality of exposure (Cmax, AUC∞) ([8]; doses of 1 to 225 mg): less than dose-proportional increase in exposure
